Test results taken from ChEMBL document CHEMBL1909566, “Diverse metabolic profiles of a Streptomyces strain isolated from a hyper-arid environment” (2011).
Values after ≈ are worked out from the molar mass of the structure shown.

Legend:
Format in all cases: functional
Staphylococcus aureus = assay: Antibacterial activity against Staphylococcus aureus ATCC 25293 after 18 hrs by […]; settings: ATCC 25923, 18 h, in the assay text read “ATCC 25923” for “ATCC 25293”
In short: (§1)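 Compounds were first screened by agar diffusion, with filter-paper disks of ampicillin (10 μg), oxolinic acid (2 μg) or oxytetracycline (30 μg) as positive controls. For MICs, strains were grown in Müller-Hinton broth to early stationary phase and diluted to OD600 = 0.005. Compound dilutions were added in DMSO (final 10%). Growth was read at OD620 after 18 h at 37 C, in duplicate with two independent cultures.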

Listeria monocytogenes = assay: Antibacterial activity against Listeria monocytogenes ATCC 19115 after 18 hrs by […]; settings: ATCC 19115, 18 h; in short: as §1
Escherichia coli = assay: Antibacterial activity against Escherichia coli ATCC 25922 after 18 hrs by […]; settings: ATCC 25922, 18 h; in short: as §1
Bacillus subtilis = assay: Antibacterial activity against Bacillus subtilis NCTC 2116 after 18 hrs by […]; settings: NCTC 2116, 18 h; in short: as §1
Vibrio parahaemolyticus = assay: Antibacterial activity against Vibrio parahaemolyticus NCTC 10441 after 18 hrs by […]; settings: NCTC 10441, 18 h; in short: as §1

SMILES | MIC (Staphylococcus aureus) | MIC (Listeria monocytogenes) | MIC (Escherichia coli) | MIC (Bacillus subtilis) | MIC (Vibrio parahaemolyticus)
CC/C=C/[C@H]1C/C=C/C=C\[C@H](O)C[C@@H](O)[C@@H](C)/C=C/C[C@@H](C)/C=C/C=C(C)/C=C/C(=O)O1 [CHAXALACTIN A] | 0.4 µg/mL (≈ 0.908 µM) | 6.3 µg/mL (≈ 14.3 µM) | > 20 µg/mL | 3.1 µg/mL (≈ 7.04 µM) | 12.5 µg/mL (≈ 28.4 µM)
CC/C=C/[C@H]1C/C=C/C=C\[C@H](O)[C@@H](O)[C@@H](O)[C@@H](C)/C=C/C[C@@H](C)/C=C/C=C(C)/C=C/C(=O)O1 [CHAXALACTIN B] | 0.2 µg/mL (≈ 0.438 µM) | 5 µg/mL (≈ 10.9 µM) | > 20 µg/mL | 5 µg/mL (≈ 10.9 µM) | 20 µg/mL (≈ 43.8 µM)
CC/C=C/[C@H]1C/C=C/C=C\[C@H](OC)[C@@H](O)[C@@H](O)[C@@H](C)/C=C/C[C@@H](C)/C=C/C=C(C)/C=C/C(=O)O1 [CHAXALACTIN C] | 0.8 µg/mL (≈ 1.7 µM) | 6.3 µg/mL (≈ 13.4 µM) | > 20 µg/mL | 6.3 µg/mL (≈ 13.4 µM) | 12.5 µg/mL (≈ 26.6 µM)
